2 molecules from ChEMBL document CHEMBL4033788, “Novel Ligustrazine-Based Analogs of Piperlongumine Potently Suppress Proliferation and Metastasis of Colorectal Cancer Cells in Vitro and in Vivo” (J Med Chem, 2018) can be followed below.

A short description of data set [1]: Stability of compound in stimulated gastric fluid at 1 uM after 4 hrs by LC-MS/MS analysis.
Data set [2] is described as follows: Acute toxicity in ip dosed ICR mouse assessed as mortality after 14 days. The conditions noted are these: in vivo. The class given is organism-based.
Data set [3] deals with Mus musculus. The data set is described as follows: Acute toxicity in ICR mouse assessed as mortality at 400 mg/kg, ip administered for 14 days. It is filed as organism-based. Conditions: in vivo, 336 h.
The nature of data set [4]: Acute toxicity in ICR mouse assessed as survival rate at 50 mg/kg, ip administered for 14 days relative to control. The class given is organism-based. The conditions noted are these: in vivo.
Data set [5] addresses T1, Catenin beta-1 (Homo sapiens) (UniProt P35222).
T1 sequence (whole entry): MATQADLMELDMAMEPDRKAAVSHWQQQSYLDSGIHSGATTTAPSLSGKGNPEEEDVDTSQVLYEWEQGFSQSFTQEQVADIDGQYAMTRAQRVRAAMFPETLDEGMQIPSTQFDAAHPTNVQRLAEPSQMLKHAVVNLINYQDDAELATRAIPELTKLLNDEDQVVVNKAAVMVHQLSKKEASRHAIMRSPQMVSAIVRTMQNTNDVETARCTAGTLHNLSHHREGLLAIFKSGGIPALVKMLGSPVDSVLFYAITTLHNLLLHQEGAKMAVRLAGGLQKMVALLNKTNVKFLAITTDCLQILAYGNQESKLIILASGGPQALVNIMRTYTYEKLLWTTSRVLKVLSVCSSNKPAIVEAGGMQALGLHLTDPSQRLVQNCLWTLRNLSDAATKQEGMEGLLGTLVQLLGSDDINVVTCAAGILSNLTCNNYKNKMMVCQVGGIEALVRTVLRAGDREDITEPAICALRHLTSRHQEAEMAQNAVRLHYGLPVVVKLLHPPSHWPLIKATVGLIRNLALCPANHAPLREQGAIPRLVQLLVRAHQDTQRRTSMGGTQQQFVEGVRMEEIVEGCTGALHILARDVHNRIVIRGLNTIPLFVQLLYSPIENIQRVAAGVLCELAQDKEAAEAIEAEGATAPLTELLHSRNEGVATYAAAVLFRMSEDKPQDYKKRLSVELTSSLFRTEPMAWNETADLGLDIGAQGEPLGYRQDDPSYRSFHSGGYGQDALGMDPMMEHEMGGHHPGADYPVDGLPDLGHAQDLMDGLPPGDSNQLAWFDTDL
Put plainly: Inhibition of TGF-beta1-regulated decrease in cytoplasmic beta-catenin in human HCT116 cells at 2 to 50 nM after 48 hrs by Western blot analysis. It is filed as cell-based. In short, it runs like this: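 Cytoplasmic and nuclear β-catenin were measured by Western blot in HCT-116 cells given TGF-β1 (10 ng/mL) for 48 h, with or without compound, against 0.1% DMSO vehicle. Lysates (20 μg/lane) were run on 7.5% gels and transferred to PVDF, with Lamin A among the antibodies used. Blots were read by ECL and densitometry, n = 3 independent experiments.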

The nature of data set [6]: Acute toxicity in ICR mouse assessed as survival rate at 300 mg/kg, ip administered for 14 days relative to control. The conditions noted are these: in vivo. The class given is organism-based.
In data set [7] the test system is HCT-116. The data set is described as follows: Inhibition of TGF-beta1-induced increase in expression levels of vimentin protein in human HCT116 cells after 48 hrs by Western blot analysis. It is filed as functional, cell-based. An outline of the steps: (§1)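 HCT-116 cells (1 × 10^6/well, plated overnight) were exposed to TGF-β1 (10 ng/mL) for 48 h, with or without test compound; vehicle was 0.1% DMSO. Lysates (20 μg/lane) were run on 7.5% SDS-PAGE and blotted to PVDF, with primary antibody overnight at 4 °C and HRP/ECL detection. Band densities were normalised to β-actin across three independent experiments.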

Data set [8] concerns Mus musculus. The data set is described as follows: Cardiotoxicity in BALB/c nude mouse xenografted with human HCT116 cells at 2.5 to 5 mg/kg, ip administered for 21 consecutive days. The class given is toxicity, organism-based. Conditions: in vivo. In short, it runs like this: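 Male BALB/c nude mice (3−5 weeks) inoculated sc with 1 × 10^7 HCT-116 cells; at tumour volume about 75 mm3 randomized (n = 8 per group) and dosed ip daily at 2.5 or 5 mg/kg for 21 consecutive days. Body weights monitored; liver, kidney, lung and heart inspected for size and morphology at sacrifice.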
In general terms: A xenograft is tissue or cells of one species grown in another, often human tumour cells in immunodeficient mice.

Data set [9] concerns HCT-116. Put plainly: Inhibition of IL-1beta-mediated adhesion of human rhodamine 123-labeled HCT116 cells to HUVEC after 1 hr by fluoresence assay. The class given is functional, cell-based. An outline of the steps: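 HUVEC monolayers pretreated with or without IL-1β (1 ng/mL) for 4 h, then washed. Rhodamine 123-labeled HCT-116 cells added with vehicle or test agent (2, 10, 50 nM) at 37 °C for 1 h. Non-adherent cells washed off; percent adhered cells determined by fluorescence microscopy. Three separate experiments.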

Data set [10] can be described thus: Acute toxicity in ICR mouse assessed as survival rate at 400 mg/kg, ip administered for 14 days relative to control. It is filed as organism-based. Conditions: in vivo.
The subject of data set [11] is Mus musculus. The data set is described as follows: Toxicity in BALB/c nude mouse xenografted with human HCT116 cells assessed as mortality at 2 to 4 mg/kg, ip administered thrice a week for 6 consecutive weeks. It is filed as organism-based. Conditions: in vivo. An outline of the steps: (§2)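 Lung metastasis model: HCT-116 cells in serum-free medium injected into tail vein of BALB/c nude mice, then randomized and given vehicle or compound ip (1, 2 or 4 mg/kg) three times a week. Body weight recorded weekly, survival monitored (n = 6); mice sacrificed after 40 days and lungs examined by H&E histology.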

Another data set has as its system A549. The data set is described as follows: Antiproliferative activity against human A549 cells after 72 hrs by MTT assay. It is filed as functional, cell-based. The conditions noted are these: A549, 72 h.
The subject of data set [12] is HCT-116. Put plainly: Antiproliferative activity against human HCT116 cells at 8 uM after 72 hrs by MTT assay. It is filed as functional, cell-based. In short, it runs like this:
(§3)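 HCT-116 cells pretreated with or without GSH (10 mM) for 1 h, washed, then treated for 72 h. Viability measured by MTT and inhibitory rates calculated. Mean ± SD of three independent experiments.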

Data set [13] relates to HCT-116. Put plainly: Inhibition of TGF-beta1-induced decrease in expression levels of E-cadherin protein in human HCT116 cells at 50 nM after 48 hrs by Western blot analysis. The class given is functional, cell-based. In short, it runs like this:
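HCT-116 cells treated with or without TGF-β1 (10 ng/mL) for 48 h, with or without test agent. Lysates (20 μg/lane) run on 7.5% SDS-PAGE and transferred to PVDF. Probed for p-Akt (Ser473), Akt, p-GSK-3β (S9), GSK-3β, E-cadherin, MMP-9 and β-actin, detected by ECL. Densitometry relative to β-actin or total protein. Three independent experiments.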
For orientation: A western blot detects proteins with antibodies after separation by electrophoresis.

The test system of data set [14] is HCT-116. Put plainly: Inhibition of TGF-beta1-induced increase in expression levels of MMP-9 protein in human HCT116 cells at 50 nM after 48 hrs by Western blot analysis. The class given is functional, cell-based. In short, it runs like this:
as §1

Data set [15] concerns HCT-116. Put plainly: Antiproliferative activity against human HCT116 cells at 8 uM pretreated with GSH for 1 hr measured after 72 hrs by MTT assay. It is filed as functional, cell-based. In short, it runs like this:
as §3
(Tetrazolium dyes change colour on reduction, which living cells bring about.)

The test system of the next data set is K562. The data set is described as follows: Antiproliferative activity against human K562 cells after 72 hrs in presence of ligustrazine by MTT assay. The class given is functional, cell-based. The conditions noted are these: K562, 72 h. In short, it runs like this:
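Cells grown in RPMI 1640 with 10% FBS in 96-well plates overnight, then exposed to test agents in triplicate for 72 h. MTT (5 mg/mL stock) added for the last 4 h, formazan dissolved in DMSO, absorbance read at 570 nm. Inhibition = (1 − OD treated/OD control) × 100%.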

Data set [16] has as its system Mus musculus. Put plainly: Toxicity in BALB/c nude mouse xenografted with human HCT116 cells assessed as mortality at 4 mg/kg, ip administered thrice a week for 6 consecutive weeks. Conditions: in vivo. It is filed as organism-based. In short, it runs like this:
as §2

Active and inactive are the calls of the source. No cut-off for these calls is given here.

Turning to `Cc1nc(C)c(/C=C/C(=O)N2CCC=C(Cl)C2=O)nc1C`, the Stability result in data set [1] is “Stable”. Moreover, in [2], the 50% lethal dose (LD50) at 336 h stood at 148 mg/kg. Besides, the Activity entry with Mus musculus [3] is recorded as “Toxic”; with Mus musculus [8], “Non-Toxic”; with Mus musculus [11] it was “Non-Toxic”. Besides, the survival at 336 h in data set [4] worked out at 100%; in data set [6] it was 10%; in data set [10], 0%. Besides, in data set [5], the inhibition entry was “Active”. The inhibition result in the data set on HCT-116 [7] and with HCT-116 [9] was “Dose-dependent effect” throughout. This molecule also had an IC50 in the data set on A549 of 2.21 µM.
As for `COc1cc(/C=C/C(=O)N2CCC=CC2=O)cc(OC)c1OC` [PIPLARTINE], the result with HCT-116 [12] was Active. Further, the inhibition result in the data set with HCT-116 [13] and with HCT-116 [14] was “Active” each time. For the same molecule, the outcome in the data set with HCT-116 [15] was inactive. The IC50 in the data set on K562 was determined as 5.09 µM. For the same molecule, the Activity entry in the data set on Mus musculus [16] is “Non-Toxic”.

Usually LD50 stands for the dose at which mortality reaches 50%. In general, IC50 refers to the concentration needed to halve the response being measured.
